Reference: ChEMBL document CHEMBL4002557, “Phenanthrenes from Juncus inflexus with Antimicrobial Activity against Methicillin-Resistant Staphylococcus aureus” (2016)
≈ marks a conversion by molar mass, not a printed value. Calls of active or inactive are those of the source. No cut-off for these calls is given here.

Tests used:
Assay type in all cases: functional
Staphylococcus aureus [1] = assay: Antibacterial activity against methicillin-resistant Staphylococcus aureus ATCC 43300 at 5 ug/disk after 24 hrs by disk diffusion method; details: ATCC 43300, 24 h, read-out: DIZ
Staphylococcus aureus [2] = assay: Antibacterial activity against methicillin-resistant Staphylococcus aureus ATCC 43300 at 10 mg/ml after 24 hrs by disk diffusion method; details: for zone of inhibition at 10000 µg/mL: ATCC 43300, 24 h, read-out: DIZ
Outline: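 Disk diffusion. Pure compounds were diluted to 10 mg/mL in DMSO, and 50 μL was loaded onto 6 mm sterile paper disks. Disks were placed on agar seeded with bacterial suspension (0.5 McFarland, (1−2) × 10^8 CFU/mL), with solvent as negative control. Incubation was 37 °C, 24 h, aerobic. Inhibition-zone diameter was measured including the disk. Done in triplicate.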

Staphylococcus aureus [3] = assay: Antibacterial activity against methicillin-resistant Staphylococcus aureus ATCC 43300 after 24 hrs by microdilution method; details: ATCC 43300, 24 h
Outline: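 Broth microdilution in 96-well plates. DMSO stocks (50 mg/mL) were serially diluted in Mueller-Hinton broth to final 2.5 mg/mL–4.9 μg/mL. Inoculum was 0.5 McFarland, (1−2) × 10^8 CFU/mL. Controls were sterility, DMSO/inoculum negative and vancomycin positive. Incubation was 37 °C, 24 h, aerobic. MIC was the lowest concentration with no visible growth. Run twice in triplicate.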

Staphylococcus aureus [4] = assay: Ratio of MIC for methicillin-sensitive Staphylococcus aureus in dark to MIC for methicillin-sensitive Staphylococcus aureus in presence of UVA irradiation

Q: For `CN[C@H](CC(C)C)C(=O)N[C@H]1C(=O)N[C@@H](CC(N)=O)C(=O)N[C@H]2C(=O)N[C@H]3C(=O)N[C@H](C(=O)N[C@H](C(=O)O)c4cc(O)cc(O)c4-c4cc3ccc4O)[C@H](O)c3ccc(c(Cl)c3)Oc3cc2cc(c3O[C@@H]2O[C@H](CO)[C@@H](O)[C@H](O)[C@H]2O[C@H]2C[C@](C)(N)[C@H](O)[C@H](C)O2)Oc2ccc(cc2Cl)[C@H]1O` [VANCOMYCIN], which zone of inhibition at 5 µg/disc (Staphylococcus aureus [1]) is on record?
A: 15.5 mm

Q: How did the “diameter of the inhibition zone (DIZ)” value (Staphylococcus aureus [2]) turn out when `C=Cc1c(C)c(O)cc2ccc3c(C)c(O)ccc3c12` was run?
A: inactive

Q: `C=Cc1c(C)c(O)cc2c1ccc1c(C)c(O)ccc12` was tested. Which MIC (Staphylococcus aureus [3]) did it give?
A: 25 µg/mL (≈ 94.6 µM)

Q: And the zone of inhibition at 10000 µg/mL (Staphylococcus aureus [2])?
A: 10 mm

Q: For `COc1cc(-c2cc(=O)c3c(O)cc(O)cc3o2)ccc1O`, which “diameter of the inhibition zone (DIZ)” value (Staphylococcus aureus [2]) is on record?
A: inactive

Q: With `Cc1cc2ccc3c(C)c(O)ccc3c2cc1[C@@H]1CC=Cc2c3c(c(C)c(O)c21)CCc1c-3ccc(O)c1C` as the compound, how does the “diameter of the inhibition zone (DIZ)” value (Staphylococcus aureus [2]) read?
A: inactive

Q: For `C=Cc1cc2c(ccc3c(C)c(O)ccc32)cc1C`, which “diameter of the inhibition zone (DIZ)” value (Staphylococcus aureus [2]) is on record?
A: inactive

Q: With `COC(C)c1cc(O)c(C)c2c1-c1ccc(O)c(C)c1CC2` (racemic) as the compound, how does the “diameter of the inhibition zone (DIZ)” value (Staphylococcus aureus [2]) read?
A: inactive

Q: `C=Cc1c(C)c(O)cc2c1-c1ccc(OC)c(CO)c1CC2` was tested. Which MIC (Staphylococcus aureus [3]) did it give?
A: 100 µg/mL (≈ 337 µM)

Q: What about the zone of inhibition at 10000 µg/mL (Staphylococcus aureus [2]) of the same compound?
A: 7 mm

Q: How did the MIC (Staphylococcus aureus [3]) turn out when `C=CC1=C(C)C(=O)C=C2c3ccc(O)c(C)c3CC[C@]21O` was run?
A: 12.5 µg/mL (≈ 44.3 µM)

Q: What about the zone of inhibition at 10000 µg/mL (Staphylococcus aureus [2]) of the same compound?
A: 12 mm

Q: How did the Ratio (Staphylococcus aureus [4]) turn out when `C=Cc1cc(O)cc2c1-c1ccc(O)c(C)c1CC2` [EFFUSOL] was run?
A: 16

Q: Which results are given for `C=Cc1c(C)c(O)cc2c1-c1ccc(O)c(C)c1CC2`?
A: Ratio (Staphylococcus aureus [4]): 2; MIC (Staphylococcus aureus [3]): 25 µg/mL (≈ 93.9 µM); zone of inhibition at 10000 µg/mL (Staphylococcus aureus [2]): 12 mm

Q: How did the “diameter of the inhibition zone (DIZ)” value (Staphylococcus aureus [2]) turn out when `C=Cc1c(C)c(O)cc2c1CCc1c-2ccc(O)c1C` was run?
A: inactive

Q: For `C=C[C@@]1(C)C(=O)C2=C(C[C@H]1O)c1ccc(O)c(C)c1CC2`, which “diameter of the inhibition zone (DIZ)” value (Staphylococcus aureus [2]) is on record?
A: inactive

Q: How did the “diameter of the inhibition zone (DIZ)” value (Staphylococcus aureus [2]) turn out when `C=Cc1cc2c(cc1C)CCc1c-2ccc(O)c1C` was run?
A: inactive
